Tb MetRS inh: blocks T. brucei methionyl-tRNA synthetase activity | purified T. brucei MetRS, ATP depletion, Kinase-Glo luminescence | inhibition, % at 11.9 µM | 360,000 tested, 0.4% active;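 active means inhibition above a per-plate cutoff of the control wells' mean inhibition plus 3 SD, cut at about 5.5% in these data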
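Material – parasite MetRS enzyme · Medium – HEPES-MgCl2-KCl buffer plus DTT, spermine, BSA, pyrophosphatase · Reagent – ATP, methionine and E. coli bulk tRNA substrates · Times – 15 min enzyme-compound preincubation, 2 h reaction, 10 min detection, 25 °C · Measured by – luminescence of leftover ATP · Evaluation – percent inhibition relative to median high and low control wells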
MPTP inh: permeability transition pore inhibition; AID 602449; 360,000 tested, 1.4% active; isolated mouse mitochondria, Ca2+ swelling absorbance, 30 min; inhibition, % at 10 µM;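 active means inhibition of 50% or more, scaled per plate between neutral and stimulator controls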
CHOP inhibitor: blocks CHOP induction under ER stress. CHO-K1 CHOP-promoter luciferase, tunicamycin-induced, 15-18 h. inhibition, % at 10 µM. 220,000 tested, 3.8% active;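 active means compounds that reduced the stress-induced luciferase reporter signal by more than about 70% of percent inhibition, limit read from the data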
GRIN3A LBD mod: NR3A (human) ligand-binding domain modulation; 340,000 tested, 2.5% active; NR3A LBD differential scanning fluorimetry, Tm shift; 0% = protein alone, 100% = glycine-bound protein; Tm shift relative to glycine control, % at 25 µM; AID 1259313;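 active means melting temperature shift of at least 10% of the positive control shift, at one fixed dose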
WT yeast gro inh: growth inhibition of WT yeast, mitochondrial fusion screen | mitochondrial fusion phenotypic screen, WT strain | inhibition, % at 10 µM | 190,000 tested, 2.1% active; in the data active means inhibition above about 58%; tested in S. cerevisiae
EBV gp42 inh: blocks Epstein-Barr virus glycoprotein 42 binding; Q1HVG2; Fluorescence polarization binding assay, mP read-out; inhibition, % (tested at 21.74 µM); 220,000 tested, 0.42% active; AID 1085; in the data active means inhibition above about 50%
Target sequence (Q1HVG2 whole entry, looked up): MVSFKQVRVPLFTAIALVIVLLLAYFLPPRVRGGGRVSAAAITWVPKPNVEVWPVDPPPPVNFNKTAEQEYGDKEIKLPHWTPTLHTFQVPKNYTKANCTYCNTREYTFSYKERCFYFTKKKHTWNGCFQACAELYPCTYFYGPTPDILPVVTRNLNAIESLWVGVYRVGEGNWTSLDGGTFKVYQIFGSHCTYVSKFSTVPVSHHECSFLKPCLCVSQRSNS
Each line names hits and unclear results; the compound was inactive in the other large screens. In the library only some 6.4% were active in any assay of this set; here they are far more common.

Cc1csc(NC(=O)CCc2c(C)nc3cc(-c4ccc(Cl)cc4)nn3c2C)n1	CHOP inhibitor 88.5
Cc1cc(N)n2nc(-c3ccccc3)cc2n1	none
CCCCn1c(-c2csc3c2CCC(C)C3)n[nH]c1=S (stereo not given)	CHOP inhibitor 84, WT yeast gro inh 76
O=C(Nc1ccc(N2CCOCC2)c(S(=O)(=O)Nc2cc(Cl)ccc2Cl)c1)c1cccnc1	none (no result: WT yeast gro inh)
CN1CCN(C2=NC3(CCCC3)C(C#N)C(=O)N2)CC1 (stereo not given)	none
CCCCC1=CC2=C(c3ccco3)C(=O)C(C)(OC(=O)c3ccc(OC)cc3)C(=O)C2=CN1CC1CC1 (stereo not given)	CHOP inhibitor 90 (no result: WT yeast gro inh)
CC(C)CC(=O)N1CC=CC[C@@H](c2ccc(Cl)cc2)N(Cc2ccc(Cl)cc2)C(=O)[C@@H]1Cc1ccccc1	GRIN3A LBD mod 12 (no result: CHOP inhibitor, WT yeast gro inh, EBV gp42 inh)
COc1cccc(/C=N/NC(=O)CCCc2ccc(OC)c(C)c2)c1	none
CC(C)c1ccc(NC(=O)CCNS(=O)(=O)c2cccc3nsnc23)cc1	none
O=C(Nc1cccc(S(=O)(=O)N2CCCCC2)c1)C1CCCC1	GRIN3A LBD mod 22 (no result: CHOP inhibitor, WT yeast gro inh, EBV gp42 inh)
Cc1cc([N+](=O)[O-])ccc1-c1ccc(/C=N/NC(=O)Cc2ccccc2)o1	EBV gp42 inh 88.7
NC(=O)c1ncn([C@@H]2O[C@H](CNCc3cccc(OC4CCCC4)c3)[C@@H](O)[C@H]2O)n1	GRIN3A LBD mod 17 (no result: CHOP inhibitor, WT yeast gro inh, EBV gp42 inh)
CC(=O)Nc1ccc(Nc2ncnc3c2cnn3-c2cccc(C)c2)cc1	GRIN3A LBD mod 22
CC(=O)Nc1ccc(NC(=O)C(C)OC(=O)c2ccc3c(c2)OCCO3)cc1 (stereo not given)	none (no result: WT yeast gro inh)
CCn1c(SCC(=O)N2CCN(c3ccc(F)cc3)CC2)nnc1-c1ccncc1	none
CC(C)OC(=O)c1cccc(C(=O)O)n1	none
O=C(CC1SC(=NC2CCCCC2)NC1=O)Nc1ccccc1 (stereo not given)	none
O=C(CCOc1ccccc1)Nc1ccnn1C1CCN(CCc2ccccc2)CC1	none (no result: CHOP inhibitor, WT yeast gro inh, EBV gp42 inh)
Cc1cc(C)nc(NC2=NCC(=O)N2c2ccc3c(c2)OCCO3)n1	WT yeast gro inh 95
CN1C=CC=C/C1=C1\SC(=S)N(c2ccccc2)C1=O	WT yeast gro inh 66
S=C1Cc2ccccc2N1	CHOP inhibitor 107 (no result: WT yeast gro inh)
Cc1ccc(-c2nnc3n2CCCCC3)cc1	WT yeast gro inh 74
COCCN(C(=O)C1CCCC1)c1c(N)n(Cc2ccccc2)c(=O)[nH]c1=O	none
CC(=O)Oc1ccc(Cn2c(C)c(C(=O)N(C)Cc3ccc(F)cc3)sc2=O)cc1	none (no result: CHOP inhibitor, GRIN3A LBD mod, WT yeast gro inh, EBV gp42 inh)
CC1=NN(c2ccccc2)C(=O)C1=Cc1ccccc1	none (no result: CHOP inhibitor, GRIN3A LBD mod, WT yeast gro inh, EBV gp42 inh)
CC1(C(=O)NS(=O)(=O)c2cccc(Cl)c2)CCN1C(=O)CCc1ccc(Cl)cc1Cl (stereo not given)	none (no result: CHOP inhibitor, GRIN3A LBD mod, WT yeast gro inh, EBV gp42 inh)
Cc1ccc(CSc2nnc(SCC(=O)N/N=C/c3ccc(C(=O)O)cc3)s2)cc1	none (no result: WT yeast gro inh)
Cc1c(NC(=O)c2cccc(NC(=O)C(C)Oc3ccccc3)c2)c(=O)n(-c2ccccc2)n1C (stereo not given)	none (no result: CHOP inhibitor, GRIN3A LBD mod, WT yeast gro inh, EBV gp42 inh)
O=C(O)c1cccc2c1C(=O)c1ccccc1C2=O	none
CN(C)S(=O)(=O)c1ccc(-n2cccc2)cc1	none
O=C(Cc1ccc([N+](=O)[O-])cc1)N/N=C/c1ccc([N+](=O)[O-])o1	none
Cc1cc(N(CN2CCCC2=O)C(=O)c2ccc(F)cc2)no1	none
COc1ccc(NC(=O)c2csc(Cc3ccc(Cl)cc3)n2)cc1	WT yeast gro inh 59
Cc1nn(-c2ccccc2Cl)c(Cl)c1/C=N/Nc1cccc(C(=O)O)c1	GRIN3A LBD mod 10.2
O=C(c1cccnc1)C1Cc2ccccc2C1=O (stereo not given)	none (no result: WT yeast gro inh)
CN(CC(=O)NCc1ccco1)S(=O)(=O)c1ccc(F)cc1	none (no result: CHOP inhibitor, WT yeast gro inh, EBV gp42 inh)
Cc1ccc(C2C3=C(CCCC3=O)Nc3[nH]c(=S)[nH]c(=O)c32)cc1 (stereo not given)	EBV gp42 inh 82
CC1Cc2cc(S(=O)(=O)N3CCN(c4cccc(Cl)c4)CC3)ccc2N1C(=O)C1CC1 (stereo not given)	GRIN3A LBD mod 10 (no result: CHOP inhibitor, WT yeast gro inh, EBV gp42 inh)
NC(Cc1ccc(O)c([N+](=O)[O-])c1)C(=O)O (stereo not given)	none
CC1=C(/C=C/C(C)=C/C=C/C(C)=C/C(=O)Nc2ccc(O)cc2)C(C)(C)CCC1	GRIN3A LBD mod 17 (no result: WT yeast gro inh, EBV gp42 inh)
O=C(NC(=S)N1CCN(Cc2ccc3c(c2)OCO3)CC1)c1cccc(Br)c1	WT yeast gro inh 60
Clc1nssc1=Nc1ccccc1	CHOP inhibitor 86
O=C(O)CC(NC(=O)c1ccccc1NC(=O)c1ccccc1)C(=O)O (stereo not given)	GRIN3A LBD mod 28.0
Cc1cccc(NC(=O)CCc2ccc(S(=O)(=O)NC3CCCCC3)cc2)c1	CHOP inhibitor 72.5
COc1ccc(/C=N/c2nc3ccccc3n2C)cc1OC	none
C=CCn1c(O)c(/C=C2\C=NN=C2c2ccccc2)sc1=S	GRIN3A LBD mod 12.0 (no result: WT yeast gro inh)
COc1cccc(S(=O)(=O)NCc2ccc(C(=O)Nc3ccc(C)cc3)cc2)c1	GRIN3A LBD mod 16.8
O=C(N/N=C/c1cccc(O)c1)c1cc(-c2ccc3c(c2)OCO3)n[nH]1	GRIN3A LBD mod 31.6
Cc1ccc(C(=O)Nc2ccccc2C(=O)NC(CC(=O)O)C(=O)O)cc1 (stereo not given)	none
Cc1ccc(OCc2n[nH]c(=S)n2-c2ccccc2)cc1C	WT yeast gro inh 67.2
Cn1c(=O)[nH]c(=O)c2c1nc(NCc1ccccc1)n2CC(O)c1ccccc1 (stereo not given)	GRIN3A LBD mod 11
COc1ccc(S(=O)(=O)N2CCCCC2)cc1N(C)S(=O)(=O)c1ccccc1	none (no result: CHOP inhibitor, WT yeast gro inh, EBV gp42 inh)
O=C(NC(=S)N1CCN(Cc2ccc3c(c2)OCO3)CC1)c1ccc(Cl)cc1	WT yeast gro inh 62
N#Cc1c(NC(=S)NC(=O)c2ccccc2)sc2c1CCN(CCc1ccccc1)C2	none (no result: Tb MetRS inh, MPTP inh, GRIN3A LBD mod)
O=[N+]([O-])c1c(C(Cl)Cl)nn(-c2ccc(Cl)cc2)c1N1CCCCC1	WT yeast gro inh 75
COc1ccc(CN2CC(=O)N(c3ccccc3C)C2=S)cc1OC	none
N#Cc1ccsc1NC(=O)COC(=O)CCCSc1nc2ccccc2s1	CHOP inhibitor 73
Nc1ncc2[nH]c(N)nc2n1	none (no result: CHOP inhibitor, WT yeast gro inh, EBV gp42 inh)
Cc1ccc2cc(CN(C(=O)c3ccco3)c3ccccc3C)c(=O)[nH]c2c1	WT yeast gro inh 96
c1cc2c(cc1C1=NNC(=NC3CC3)SC1)OCCO2	CHOP inhibitor 98.0
N#C/C(=C\c1cccnc1)c1nc2ccccc2[nH]1	none (no result: WT yeast gro inh)
Cc1ccc(/C=N/Nc2ccc(C(=O)O)cc2)s1	CHOP inhibitor 75.2
